Here are results for 19 molecules from ChEMBL document CHEMBL1121446, “Quantitative structure-pharmacokinetic relationships derived on antibacterial sulfonamides in rats and its comparison to quantitative structure-activity relationships” (J Med Chem, 1980).

The term pKa denotes the pH at which an ionisable group is half protonated. Higher therefore signals a group that holds its proton tightly. As usually defined, the half-life is the time in which the quantity being followed falls by half. Low values mean fast loss, high ones slow loss.

Data set [1] can be described thus: Total clearance from the body in rat. Format: ADME, organism-based. Particulars: in vivo, read-out: ClT.
The species named for data set [2] is Rattus norvegicus. Briefly: Affinity for protein binding expressed as association constant in fresh rat serum. Format: ADME, organism-based. The gist of the method:
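Sulfapyridines added to freshly prepared rat serum at 100-600 µmol/L in 100 µmol/L steps. Samples ultracentrifuged 10 h at 45000 rpm (g = 150000), 37 °C. Unbound drug in the top protein-free layer measured photometrically by Bratton-Marshall. Total drug measured before centrifugation, with controls correcting for sedimentation of unbound drug. Bound = total − free; Kassoc from a Scatchard plot.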

Data set [3] is described as follows: Acid dissociation constant. Format: ADME. In short, it runs like this:
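pKa of the sulfapyridine acidic NH measured spectrophotometrically.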

Data set [4] is described as follows: Half life in rat. Particulars: in vivo. Format: ADME, organism-based. The gist of the method:
(§1)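 Male Sprague-Dawley rats received the SA sodium salt, 50 mg/kg, into the tail vein within 1 min. Tail-artery blood was sampled over time and plasma separated by centrifugation. Unmetabolized and total SA were assayed by modified Bratton-Marshall before and after hydrolysis of N4 metabolites. ke (or kC,U for unchanged drug) was obtained by computer fitting to a one-compartment model. Vc = dose / extrapolated initial plasma concentration.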

Data set [5] is described as follows: Overall elimination rate in rat. Format: ADME, organism-based. Particulars: in vivo, read-out: ke (converted). In short, it runs like this: as §1
The species entered for data set [6] is Rattus norvegicus. Briefly: Apparent volume of distribution was determined in rat. Format: ADME, organism-based. Conditions: in vivo. The gist of the method:
as §1

Data set [7] is filed under the species Rattus norvegicus. In words: Metabolic clearance from the body in rat. Format: ADME, organism-based. Particulars: in vivo. In short, it runs like this: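 Metabolic clearance calculated as total clearance minus renal clearance. Plasma levels were measured before and after hydrolysis of N4-acetyl metabolites.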
The nature of data set [8]: First order rate of elimination of unchanged drug in rat. Format: ADME, organism-based. Particulars: in vivo, read-out: kC,U (converted). In short, it runs like this: as §1
The nature of data set [9]: Renal clearance from the body in rat. Format: ADME, organism-based, Kidney. Particulars: in vivo, read-out: CL_renal. The gist of the method:
(§2)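 Drug solutions were infused into rats at 1.9 mL/h, with plasma and urine concentrations measured simultaneously over time. Clearance = urine concentration × urine volume per minute / plasma concentration. Inulin and PAH clearances were also determined. Urine pH was set with NH4Cl (pH 5-6) or NaHCO3 (pH 7.8), compared with normal pH 6.8.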

Data set [10] can be described thus: Half life was determined. Format: ADME. Conditions: rat.
The nature of data set [11]: Renal clearance from the body. Format: ADME, organism-based, Kidney. Particulars: in vivo; read-out: CL_renal. In short, it runs like this:
as §2

For `Cc1ccnc(NS(=O)(=O)c2ccc(N)cc2)c1`, the clearance in [1] worked out at 1.38 mL/min. Further, the K ass in the data set filed under Rattus norvegicus [2] is on record as 6606 l M-1. In data set [3], the pKa was determined as 9.01. For the same molecule, in data set [4], the half-life is 1.19 h. For the same molecule, in data set [5], the k el was 0.000161 s⁻¹. Besides, the Vc in the data set filed under Rattus norvegicus [6] amounted to 142.8 mL.
Consider `Cc1cc(Br)cnc1NS(=O)(=O)c1ccc(N)cc1`, for which, in [1], the clearance turned out to be 0.2 mL/min. The K ass in the data set listed under Rattus norvegicus [2] is given as 5888 l M-1. The molecule also showed a pKa in data set [3] of 7.19. In addition, in data set [4], the half-life is 8.15 h. Moreover, in [5], the k el is 2.36e-05 s⁻¹. Moreover, the Vc in the data set filed under Rattus norvegicus [6] came out at 142.6 mL.
In the data set listed under Rattus norvegicus [7], `Cc1cc(C)nc(NS(=O)(=O)c2ccc(N)cc2)c1` registered a ClM of 0.48 mL/min. In addition, the clearance in data set [1] turned out to be 1.76 mL/min. Also, the K ass in the data set listed under Rattus norvegicus [2] is given as 5495 l M-1. This molecule returned a pKa in [3] of 9.54. The molecule further had a half-life in [4] of 1.2 h. Also, the k el was 0.000117 s⁻¹ in data set [8] and 0.00016 s⁻¹ in [5]. The CL renal in [9] is 1.28 mL/min. For the same molecule, the Vc in the data set listed under Rattus norvegicus [6] came out at 183 mL.
In the data set filed under Rattus norvegicus [7], `Nc1ccc(S(=O)(=O)Nc2ncc(Cl)cc2Cl)cc1` displayed a ClM of 0.03 mL/min. For the same molecule, the clearance in data set [1] amounted to 0.05 mL/min. In the data set filed under Rattus norvegicus [2], the K ass is reported as 12706 l M-1. Moreover, the pKa in data set [3] is 5.98. For the same molecule, the half-life in data set [4] is 21.6 h. The k el in data set [8] is 8.33e-06 s⁻¹; in data set [5] it was 8.89e-06 s⁻¹. For the same molecule, the CL renal in data set [9] is 0.05 mL/min. Further, the Vc in the data set filed under Rattus norvegicus [6] amounted to 99.2 mL.
With `CN(C)c1ccc(NS(=O)(=O)c2ccc(N)cc2)nc1`, the ClM in the data set listed under Rattus norvegicus [7] came to 0.19 mL/min. The clearance in [1] was 0.62 mL/min. The K ass in the data set listed under Rattus norvegicus [2] is 8511 l M-1. This molecule also gave a pKa in data set [3] of 9.21. The molecule further had a half-life in data set [4] of 2.08 h. Moreover, the k el was 6.39e-05 s⁻¹ in data set [8] and 9.25e-05 s⁻¹ in data set [5]. Besides, the CL renal in [9] came to 0.43 mL/min. Further, the Vc in the data set listed under Rattus norvegicus [6] turned out to be 111.2 mL.
Consider `Nc1ccc(S(=O)(=O)Nc2ncccc2Cl)cc1`, for which the clearance in data set [1] came to 0.2 mL/min. Also, the K ass in the data set filed under Rattus norvegicus [2] is 13441 l M-1. For the same molecule, the pKa in data set [3] turned out to be 6.8. In [4], this molecule had a half-life of 8.66 h. Besides, in data set [5], the k el is 2.22e-05 s⁻¹. Besides, in the data set filed under Rattus norvegicus [6], the Vc stood at 147.5 mL.
On to `Cc1cccnc1NS(=O)(=O)c1ccc(N)cc1`, for which, in [1], the clearance stood at 1.17 mL/min. The K ass in the data set filed under Rattus norvegicus [2] was 1622 l M-1. Moreover, the pKa in data set [3] is 8.74. Moreover, the half-life in [4] was 1.29 h. In addition, the k el in data set [5] was 0.000149 s⁻¹. The Vc in the data set filed under Rattus norvegicus [6] stood at 131 mL.
Regarding `Nc1ccc(S(=O)(=O)Nc2ccc([N+](=O)[O-])cn2)cc1`, the clearance in [1] came to 0.135 mL/min. Also, the K ass in the data set filed under Rattus norvegicus [2] is on record as 20417 l M-1. In data set [3], this molecule showed a pKa of 5.56. The half-life in data set [4] was 16.5 h. Moreover, in data set [5], the k el was 1.17e-05 s⁻¹. The Vc in the data set filed under Rattus norvegicus [6] is 192.8 mL.
As to `N#Cc1cccnc1NS(=O)(=O)c1ccc(N)cc1`, the clearance in data set [1] was 0.77 mL/min. In addition, the K ass in the data set listed under Rattus norvegicus [2] is given as 1820 l M-1. This molecule gave a pKa in data set [3] of 5.25. The molecule also had a half-life in data set [4] of 1.44 h. Besides, the k el in data set [5] is 0.000133 s⁻¹. For the same molecule, the Vc in the data set listed under Rattus norvegicus [6] turned out to be 96.7 mL.
`Nc1ccc(S(=O)(=O)Nc2ccccn2)cc1` [SULFAPYRIDINE] registered a ClM in the data set filed under Rattus norvegicus [7] of 0.46 mL/min. In addition, the clearance in data set [1] turned out to be 1.79 mL/min. Also, the K ass in the data set filed under Rattus norvegicus [2] is 4592 l M-1. In data set [3], the pKa was 8.54. This molecule had a half-life in data set [4] of 1.47 h. The k el was 9.72e-05 s⁻¹ in data set [8] and 0.000131 s⁻¹ in data set [5]. The CL renal in data set [9] was found to be 1.33 mL/min. The Vc in the data set filed under Rattus norvegicus [6] stood at 229 mL.
`Cc1cnc(NS(=O)(=O)c2ccc(N)cc2)c(C#N)c1`: the clearance in [1] was 0.47 mL/min. Besides, the K ass in the data set listed under Rattus norvegicus [2] was 10965 l M-1. In addition, the pKa in data set [3] was 5.35. This molecule had a half-life in data set [4] of 2.18 h. Moreover, the k el in data set [5] is 8.83e-05 s⁻¹. Also, in the data set listed under Rattus norvegicus [6], the Vc amounted to 89.7 mL.
Take `Nc1ccc(S(=O)(=O)Nc2ccc(Br)cn2)cc1`: the ClM in the data set filed under Rattus norvegicus [7] amounted to 0.07 mL/min. In addition, the clearance in data set [1] stood at 0.116 mL/min. In data set [3], this molecule showed a pKa of 6.98. This molecule also gave a half-life in data set [4] of 24.8 h. The figures for the k el in data set [8] and in data set [5] were 2.78e-06 s⁻¹ and 7.78e-06 s⁻¹, respectively. In addition, in data set [9], the CL renal worked out at 0.04 mL/min. Also, in the data set filed under Rattus norvegicus [6], the Vc was found to be 247.1 mL.
In the case of `CCOc1cccnc1NS(=O)(=O)c1ccc(N)cc1`, in [1], the clearance amounted to 0.81 mL/min. For the same molecule, the K ass in the data set listed under Rattus norvegicus [2] is 4169 l M-1. Besides, the pKa in [3] was 8.2. In data set [4], the half-life was 1.4 h. Also, the k el in data set [5] is 0.000138 s⁻¹. Also, the Vc in the data set listed under Rattus norvegicus [6] is 98.3 mL.
Take `COc1cccnc1NS(=O)(=O)c1ccc(N)cc1`: the clearance in [1] amounted to 0.91 mL/min. In the data set listed under Rattus norvegicus [2], the K ass is on record as 2399 l M-1. In data set [3], this molecule showed a pKa of 8.07. The molecule also showed a half-life in [4] of 1.27 h. Moreover, the k el in [5] was 0.000151 s⁻¹. Further, the Vc in the data set listed under Rattus norvegicus [6] was 100.3 mL.
`Cc1cc(Cl)cnc1NS(=O)(=O)c1ccc(N)cc1`: the clearance in data set [1] turned out to be 0.195 mL/min. Also, the pKa in [3] was 7.26. The molecule further gave a half-life in data set [4] of 8.15 h. The k el in data set [5] is 2.36e-05 s⁻¹. The Vc in the data set listed under Rattus norvegicus [6] amounted to 137.9 mL.
As for `Cc1ccc(NS(=O)(=O)c2ccc(N)cc2)nc1`, the clearance in [1] is 1.15 mL/min. The K ass in the data set filed under Rattus norvegicus [2] was 9183 l M-1. The molecule further registered a pKa in data set [3] of 8.95. Also, the half-life in [4] was 2.36 h. Also, the k el in data set [5] was 8.17e-05 s⁻¹. For the same molecule, in the data set filed under Rattus norvegicus [6], the Vc was 234 mL.
With `Cc1cccc(NS(=O)(=O)c2ccc(N)cc2)n1`, the clearance in [1] is 1.04 mL/min. For the same molecule, the K ass in the data set listed under Rattus norvegicus [2] was 5129 l M-1. Also, the pKa in data set [3] is 9.2. This molecule also had a half-life in data set [10] of 1.88 h. In addition, the k el in [5] was 0.000102 s⁻¹. In addition, the Vc in the data set filed under Rattus norvegicus [6] was 168.6 mL.
As to `Nc1ccc(S(=O)(=O)Nc2ccc(Cl)cn2)cc1`, the ClM in the data set listed under Rattus norvegicus [7] is 0.04 mL/min. The clearance in [1] was found to be 0.099 mL/min. Moreover, the K ass in the data set filed under Rattus norvegicus [2] is 25703 l M-1. The same molecule came in with a pKa in data set [3] of 7.04. Further, the half-life in data set [4] is 21.6 h. The k el in [8] is 5.56e-06 s⁻¹; in data set [5], 8.89e-06 s⁻¹. In data set [9], the CL renal came out at 0.06 mL/min. In addition, the Vc in the data set listed under Rattus norvegicus [6] was found to be 185.5 mL.
On to `Nc1ccc(S(=O)(=O)Nc2ncc(Br)cc2Br)cc1`, for which the ClM in the data set filed under Rattus norvegicus [7] came out at 0.02 mL/min. Further, the CL renal in [11] came to 0.03 mL/min. Also, in data set [1], the clearance amounted to 0.048 mL/min. For the same molecule, in the data set filed under Rattus norvegicus [2], the K ass is recorded as 13800 l M-1. The molecule also yielded a pKa in data set [3] of 5.78. The half-life in data set [4] is 21.6 h. For the same molecule, the k el in data set [8] is 5.56e-06 s⁻¹; in data set [5], 8.89e-06 s⁻¹. Moreover, in the data set listed under Rattus norvegicus [6], the Vc was 90.3 mL.
